Consider 27 molecules from ChEMBL document CHEMBL2074359, “Structural requirements for determining the substrate affinity of peptide transporters PEPT1 and PEPT2” (Pflugers Arch, 2000).

Test [1] has as its target T1, Solute carrier family 15 member 2 (Rattus norvegicus, UniProt Q63424).
T1 sequence (Q63424 whole entry): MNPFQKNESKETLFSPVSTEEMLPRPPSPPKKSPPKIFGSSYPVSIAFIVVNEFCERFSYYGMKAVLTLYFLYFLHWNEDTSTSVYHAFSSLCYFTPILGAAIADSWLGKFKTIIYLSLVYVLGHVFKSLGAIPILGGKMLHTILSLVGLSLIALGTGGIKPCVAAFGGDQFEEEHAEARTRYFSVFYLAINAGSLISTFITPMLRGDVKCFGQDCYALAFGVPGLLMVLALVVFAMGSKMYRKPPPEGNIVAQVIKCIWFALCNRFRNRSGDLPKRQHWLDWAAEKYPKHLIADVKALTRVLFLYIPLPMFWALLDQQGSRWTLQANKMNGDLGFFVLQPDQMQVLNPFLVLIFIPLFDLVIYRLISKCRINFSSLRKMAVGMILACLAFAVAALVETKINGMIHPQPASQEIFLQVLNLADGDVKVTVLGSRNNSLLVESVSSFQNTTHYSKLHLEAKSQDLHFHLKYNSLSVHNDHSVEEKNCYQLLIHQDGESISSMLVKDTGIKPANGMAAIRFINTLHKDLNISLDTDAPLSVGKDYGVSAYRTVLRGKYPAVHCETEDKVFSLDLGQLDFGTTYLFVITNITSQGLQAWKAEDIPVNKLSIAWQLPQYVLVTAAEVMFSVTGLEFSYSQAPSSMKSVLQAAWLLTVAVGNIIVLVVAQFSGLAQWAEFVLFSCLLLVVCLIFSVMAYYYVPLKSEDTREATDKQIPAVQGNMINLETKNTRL
Description: TP_TRANSPORTER: inhibition of Gly-Sar uptake in PEPT2-expressing LLC-PK1 cells. The format is functional, cell-based. Put shortly:
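LLC-PK1 cells stably carrying rat PEPT2 cDNA, grown 6 days in DMEM with 10% FBS. Monolayers were incubated 15 min at 37°C with [14C]glycylsarcosine (20 µM, pH 6.0) alone or with inhibitor, mostly 1–10000 µM. Uptake was normalized to Bradford protein, with control as 100%. IC50 came from nonlinear regression and Ki from Cheng–Prusoff. Two monolayers per concentration, four for control.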

In test [2] the target is T2, Solute carrier family 15 member 1 (Rattus norvegicus, UniProt P51574).
T2 sequence (P51574 whole entry): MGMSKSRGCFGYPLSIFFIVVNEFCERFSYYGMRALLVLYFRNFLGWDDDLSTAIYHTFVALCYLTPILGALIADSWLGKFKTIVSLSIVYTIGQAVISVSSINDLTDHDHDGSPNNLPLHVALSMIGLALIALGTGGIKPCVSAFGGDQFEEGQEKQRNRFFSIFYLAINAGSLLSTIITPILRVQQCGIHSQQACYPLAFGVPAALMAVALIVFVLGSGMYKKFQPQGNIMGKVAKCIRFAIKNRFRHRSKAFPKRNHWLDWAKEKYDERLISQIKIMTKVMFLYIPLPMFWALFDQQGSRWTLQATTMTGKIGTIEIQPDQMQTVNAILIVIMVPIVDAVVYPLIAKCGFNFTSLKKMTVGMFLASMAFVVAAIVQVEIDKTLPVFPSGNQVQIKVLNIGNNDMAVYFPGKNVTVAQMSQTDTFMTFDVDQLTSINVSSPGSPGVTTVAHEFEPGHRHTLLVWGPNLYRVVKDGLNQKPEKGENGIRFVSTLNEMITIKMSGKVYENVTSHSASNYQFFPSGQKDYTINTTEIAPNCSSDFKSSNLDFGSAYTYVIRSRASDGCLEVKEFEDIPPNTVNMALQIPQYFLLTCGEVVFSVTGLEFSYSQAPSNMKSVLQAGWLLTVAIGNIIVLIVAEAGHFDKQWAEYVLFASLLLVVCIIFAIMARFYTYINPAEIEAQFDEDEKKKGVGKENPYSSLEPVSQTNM
As to the kind of experiment: TP_TRANSPORTER: inhibition of Gly-Sar uptake in PEPT1-expressing LLC-PK1 cells. The format is functional, cell-based. Put shortly:
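LLC-PK1 cells stably carrying rat PEPT1 cDNA, grown 6 days in DMEM with 10% FBS. Monolayers were incubated 15 min at 37°C with [14C]glycylsarcosine (20 µM, pH 6.0) alone or with inhibitor, mostly 10–20000 µM. Uptake was normalized to Bradford protein, with control as 100%. IC50 came from nonlinear regression and Ki from Cheng–Prusoff. Two monolayers per concentration, four for control.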

Molecules are shown by their SMILES. Peptide text beside a SMILES is read from it.

For orientation: Ki means a dissociation constant, usually derived from enzyme kinetics or from competition with a known ligand. For the molecule `NCCCC[C@H](NC(=O)CN)C(=O)O` (H-Gly-Lys-OH), the figures for the Ki in test [1] and in test [2] were 210 µM and 2200 µM, respectively.
For `NCC(=O)N[C@@H](Cc1ccc(O)cc1)C(=O)O` (H-Gly-Tyr-OH), the Ki in test [1] was 14 µM; in test [2], 210 µM.
`NCC(=O)N[C@@H](CC(=O)O)C(=O)O` (H-Gly-Asp-OH): the Ki worked out at 60 µM in test [1] and 300 µM in test [2].
Taken in the same sequence, the figures for `CNCC(=O)NCC(=O)O` were 2200 µM and 13000 µM.
Turning to `CC(C)C[C@H](NC(=O)[C@@H](O)[C@H](N)Cc1ccccc1)C(=O)O` [UBENIMEX], the values for the Ki in test [1] and in test [2] were 18 µM and 1500 µM, respectively.
As to `NCC(=O)NCC(=O)NCC(=O)O` [GLYCYLGLYCYLGLYCINE], the values for the inhibitory constant (Ki) in test [1] and in test [2] were 160 µM and 1300 µM, respectively.
For the molecule `CSCC[C@H](NC=O)C(=O)N[C@@H](C)C(=O)O` (HELM PEPTIDE1{[O=C[*:2]].M.A}$$$$V2.0), the Ki in test [1] turned out to be 10000 µM; in test [2], 24000 µM.
Take `NCC(=O)NCC(=O)O` (H-Gly-Gly-OH): the Ki in test [1] amounted to 42 µM; in test [2], 860 µM.
For the molecule `N[C@@H](CC(=O)O)C(=O)N[C@@H](CC(=O)O)C(=O)O` (H-Asp-Asp-OH), the Ki amounted to 150 µM in test [1] and 990 µM in test [2].
For the molecule `N[C@@H](Cc1ccccc1)C(=O)NCC(=O)O` (H-Phe-Gly-OH), the Ki amounted to 7 µM in test [1] and 220 µM in test [2].
With `C[C@H](N)C(=O)Nc1ccc([N+](=O)[O-])cc1`, the figures for the Ki in test [1] and in test [2] were 29 µM and 61 µM, respectively.
Turning to `NCC(=O)NCC(=O)N[C@@H](Cc1ccccc1)C(=O)O` (H-Gly-Gly-Phe-OH), the Ki came to 29 µM in test [1] and 610 µM in test [2].
Taken in the same sequence, the figures for `NCC(=O)CCC(=O)O` [AMINOLEVULINIC ACID] were 230 µM and 2200 µM.
For `NCCC(=O)N[C@@H](Cc1cnc[nH]1)C(=O)O` [CARNOSINE], in that order: 66 µM and 8000 µM.
Taken in the same sequence, the figures for `CSCC[C@H](N)C(=O)N[C@@H](C)C(=O)O` (H-Met-Ala-OH) were 17 µM and 150 µM.
Consider `N[C@@H](CC(=O)O)C(=O)NCC(=O)O` (H-Asp-Gly-OH), for which the results for the Ki in test [1] and in test [2] were 46 µM and 830 µM, respectively.
Taken in the same sequence, the figures for `O=C(O)CNC(=O)[C@@H]1CCCN1` (H-Pro-Gly-OH) were 2000 µM and 13000 µM.
Consider `CC(C)C[C@H](NC(=O)CN)C(=O)O`, for which the Ki in test [1] worked out at 6 µM; in test [2], 110 µM.
For `NCC(=O)N[C@@H](Cc1c[nH]c2ccccc12)C(=O)O` (H-Gly-Trp-OH), the Ki is 7 µM in test [1] and 1400 µM in test [2].
For `NCC(=O)N[C@@H](Cc1c[nH]cn1)C(=O)O` (H-Gly-His-OH), in that order: 39 µM and 1400 µM.
Taken in the same sequence, the figures for `NCC(=O)N[C@@H](CC(N)=O)C(=O)O` (H-Gly-Asn-OH) were 22 µM and 270 µM.
For the molecule `N[C@@H](CC(=O)NCC(=O)O)C(=O)O`, the Ki in test [1] is 28000 µM; in test [2] it was over 50000 µM.
Take `NCCCCCCCC(=O)O`: the Ki in test [1] was 7900 µM; in test [2] it was 4400 µM.
`NCC(=O)N[C@@H](Cc1ccccc1)C(=O)O` (H-Gly-Phe-OH): the Ki is 8 µM in test [1] and 170 µM in test [2].
`CC(C)C[C@H](NC(=O)CN)C(=O)N[C@@H](Cc1ccc(O)cc1)C(=O)O` (H-Gly-Leu-Tyr-OH): the Ki in test [1] was 8 µM; in test [2] it was 190 µM.
For `NCCCC[C@H](N)C(=O)NCC(=O)O` (H-Lys-Gly-OH), in that order: 21 µM and 910 µM.
As for `NCCCC[C@H](NC(=O)[C@@H](N)CCCCN)C(=O)O`, the figures for the Ki in test [1] and in test [2] were 96 µM and 8000 µM, respectively.
